ChEMBL document CHEMBL4689842, “EUbOPEN Chemogenomics Library wave 1” (2021)
Values joined by “and” are separate entries in the source; they are usually repeats but may differ in a detail not shown here. Equal entries are not always repeated.

Tested on: U2OS
Assay: Multiplex assay against U2OS
Format: toxicity, cell-based
Settings: human, 10 µM, compound concentration 10 uM
Summary of the method: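 Tubulin, mitochondrial-mass and membrane-permeability phenotypes are per cents of healthy-nucleus cells. Cells were gated by CellPathfinder machine learning into Hoechst high-intensity objects or normal cells, normal cells into healthy, pyknosed or fragmented nuclei, and pyknosed cells into mitotic or apoptotic. Before that, live cells stained at seeding with Hoechst33342, BioTracker Green Microtubule Cytoskeleton Dye, MitoTracker Red and Annexin V Alexa Fluor 680 were imaged on a CQ1 microscope at 37°C and 5% CO2 after compound addition.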

COc1ccc(Oc2cc(NCCC(F)(F)F)c3ncc(-c4ccc(C(=O)NC5CC5)c(C)c4)n3n2)c(F)c1F [BAY-1217389]
Population Apoptotic (%) (12 h, replicate 1): 40% and 58% | Population Fragmented Nuclei (%) (12 h, replicate 1): 9% and 11% | Population Healthy Nuclei (%) (12 h, replicate 1): 83% and 73% | Population Hoechst High Intensity Objects (%) (12 h, replicate 1): 4% | Population Membrane Permeable-Phenotype (%) (12 h, replicate 1): 66% and 23% | Population Mitotic Cells (%) (12 h, replicate 1): 60% and 41% | Population Normal (%) (12 h, replicate 1): 95% | Population Pyknosed Nuclei (%) (12 h, replicate 1): 7% and 15% | Population Tubulin-Different-Phenotype (%) (12 h, replicate 1): 97% and 100% | Total Cell Count (12 h, replicate 1): 148 and 164 | Population Apoptotic (%) (12 h, replicate 2): 60% and 55% | Population Fragmented Nuclei (%) (12 h, replicate 2): 19% | Population Healthy Nuclei (%) (12 h, replicate 2): 85% and 59% | Population Hoechst High Intensity Objects (%) (12 h, replicate 2): 17% and 11% | Population Membrane Permeable-Phenotype (%) (12 h, replicate 2): 53% and 63% | Population Mitotic Cells (%) (12 h, replicate 2): 40% and 45% | Population Normal (%) (12 h, replicate 2): 82% and 88% | Population Tubulin-Different-Phenotype (%) (12 h, replicate 2): 88% | Total Cell Count (12 h, replicate 2): 114 and 108 | Population Apoptotic (%) (24 h, replicate 1): 52% and 69% | Population Fragmented Nuclei (%) (24 h, replicate 1): 10% and 14% | Population Healthy Nuclei (%) (24 h, replicate 1): 77% and 65% | Population Hoechst High Intensity Objects (%) (24 h, replicate 1): 5% and 2% | Population Membrane Permeable-Phenotype (%) (24 h, replicate 1): 38% and 41% | Population Mitochondria Different-Phenotype (%) (24 h, replicate 1): 44% and 83% | Population Mitotic Cells (%) (24 h, replicate 1): 47% and 30% | Population Normal (%) (24 h, replicate 1): 94% and 97% | Population Pyknosed Nuclei (%) (24 h, replicate 1): 11% and 20% | Population Tubulin-Different-Phenotype (%) (24 h, replicate 1): 92% and 99% | Total Cell Count (24 h, replicate 1): 154 and 167 | Population Apoptotic (%) (24 h, replicate 2): 50% and 60% | Population Fragmented Nuclei (%) (24 h, replicate 2): 13% | Population Healthy Nuclei (%) (24 h, replicate 2): 75% and 54% | Population Hoechst High Intensity Objects (%) (24 h, replicate 2): 10% and 13% | Population Membrane Permeable-Phenotype (%) (24 h, replicate 2): 39% and 78% | Population Mitochondria Different-Phenotype (%) (24 h, replicate 2): 59% and 95% | Population Mitotic Cells (%) (24 h, replicate 2): 50% and 39% | Population Normal (%) (24 h, replicate 2): 89% and 86% | Population Pyknosed Nuclei (%) (24 h, replicate 2): 14% and 32% | Population Tubulin-Different-Phenotype (%) (24 h, replicate 2): 87% and 100% | Total Cell Count (24 h, replicate 2): 110 and 101
